Reference: ChEMBL document CHEMBL1145811, “Synthesis and antibacterial activity of a novel series of acylides: 3-O-(3-pyridyl)acetylerythromycin A derivatives” (J Med Chem, 2003)
≈ marks a conversion by molar mass, not a printed value.

Key:
Type in all cases: functional
Streptococcus pneumoniae [1] = assay: In vitro minimum inhibitory concentration for antibacterial activity against erythromycin-susceptible strain Streptococcus pneumoniae IID553
Summary of the method: (§1)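 MIC by agar dilution following the Japan Society of Chemotherapy standard method for aerobic bacteria. S. aureus 209P-JC and S. pneumoniae IID553 are erythromycin-susceptible strains.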

Haemophilus influenzae [2] = assay: In vitro minimum inhibitory concentration for antibacterial activity against Haemophilus influenzae ATCC 33533 (ampicillin-resistant strain that produces beta-lactamase)
Summary of the method: (§2)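 Agar dilution MIC determined by the Japan Society of Chemotherapy standard method for aerobic bacteria.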

Staphylococcus aureus [3] = assay: In vitro minimum inhibitory concentration for antibacterial activity against erythromycin-susceptible strain Staphylococcus aureus […]; summary of the method: as §1
Streptococcus pneumoniae [4] = assay: In vitro minimum inhibitory concentration for antibacterial activity against Streptococcus pneumoniae 211 (MLSb-resistant strain encoded by the erm(B) gene); summary of the method: as §2
Staphylococcus aureus [5] = assay: In vitro minimum inhibitory concentration for antibacterial activity against Staphylococcus aureus SR138 (constitutively MLSb-resistant strain encoded by the erm(A) gene); summary of the method: as §2
Haemophilus influenzae [6] = assay: In vitro minimum inhibitory concentration for antibacterial activity against Haemophilus influenzae ATCC 43095 (ampicillin-susceptible strain that does not produce beta-lactamase); summary of the method: as §2
Staphylococcus aureus [7] = assay: In vitro minimum inhibitory concentration for antibacterial activity against Staphylococcus aureus B1 (inducibly MLSb-resistant strain encoded by the erm(C) gene); summary of the method: as §2
Streptococcus pneumoniae [8] = assay: In vitro minimum inhibitory concentration for antibacterial activity against Streptococcus pneumoniae 210 (efflux-resistant strain encoded by the mef(A) gene); summary of the method: as §2

Row | Compound | MIC (Streptococcus pneumoniae [1]) | MIC (Haemophilus influenzae [2]) | MIC (Staphylococcus aureus [3]) | MIC (Streptococcus pneumoniae [4]) | MIC (Staphylococcus aureus [5]) | MIC (Haemophilus influenzae [6]) | MIC (Staphylococcus aureus [7]) | MIC (Streptococcus pneumoniae [8])
1 | CC[C@H]1OC(=O)[C@H](C)[C@@H](OC(=O)Cc2ccccc2OC)[C@H](C)[C@@H](OC2O[C@H](C)C[C@H](N(C)C)[C@H]2O)[C@@](C)(OC)C[C@@H](C)C(=O)[C@H](C)[C@@H](O)[C@]1(C)O (stereo partly drawn) | 1.56 µg/mL (≈ 2.11 µM) | 100 µg/mL (≈ 136 µM) | 3.13 µg/mL (≈ 4.24 µM) | > 100 µg/mL | > 100 µg/mL | > 100 µg/mL | 12.5 µg/mL (≈ 16.9 µM) | 1.56 µg/mL (≈ 2.11 µM)
2 | CC[C@H]1OC(=O)[C@H](C)[C@@H](OC(=O)Cc2ccncc2)[C@H](C)[C@@H](OC2O[C@H](C)C[C@H](N(C)C)[C@H]2O)[C@@]2(C)C[C@@H](C)[C@H](OC(=O)O2)[C@H](C)[C@H]2OC(=O)O[C@@]21C (stereo partly drawn) | 0.05 µg/mL (≈ 0.0668 µM) | 6.25 µg/mL (≈ 8.35 µM) | 0.2 µg/mL (≈ 0.267 µM) | > 100 µg/mL | > 100 µg/mL | 12.5 µg/mL (≈ 16.7 µM) | 0.39 µg/mL (≈ 0.521 µM) | 0.2 µg/mL (≈ 0.267 µM)
3 | CC[C@H]1OC(=O)[C@H](C)[C@@H](OC(=O)Cc2cccnc2)[C@H](C)[C@@H](OC2O[C@H](C)C[C@H](N(C)C)[C@H]2O)[C@@](C)(O)C[C@@H](C)CN(C)[C@H](C)[C@@H](O)[C@]1(C)O (stereo partly drawn) | 0.78 µg/mL (≈ 1.1 µM) | 1.56 µg/mL (≈ 2.2 µM) | 3.13 µg/mL (≈ 4.41 µM) | > 100 µg/mL | > 100 µg/mL | 1.56 µg/mL (≈ 2.2 µM) | 6.25 µg/mL (≈ 8.8 µM) | 0.78 µg/mL (≈ 1.1 µM)
4 | CC[C@H]1OC(=O)[C@H](C)[C@@H](OC(=O)Cc2cccnc2)[C@H](C)[C@@H](OC2O[C@H](C)C[C@H](N(C)C)[C@H]2O)[C@@](C)(O)C[C@@H](C)C(=O)[C@H](C)[C@@H](O)[C@]1(C)O (stereo partly drawn) | 0.2 µg/mL (≈ 0.288 µM) | 12.5 µg/mL (≈ 18 µM) | 1.56 µg/mL (≈ 2.25 µM) | > 100 µg/mL | > 100 µg/mL | 12.5 µg/mL (≈ 18 µM) | 6.25 µg/mL (≈ 8.99 µM) | 0.78 µg/mL (≈ 1.12 µM)
5 | CC[C@H]1OC(=O)[C@H](C)[C@@H](OC(=O)Cc2ccccc2[N+](=O)[O-])[C@H](C)[C@@H](OC2O[C@H](C)C[C@H](N(C)C)[C@H]2O)[C@@](C)(OC)C[C@@H](C)C(=O)[C@H](C)[C@@H](O)[C@]1(C)O (stereo partly drawn) | 0.2 µg/mL (≈ 0.266 µM) | 50 µg/mL (≈ 66.4 µM) | 0.39 µg/mL (≈ 0.518 µM) | > 100 µg/mL | > 100 µg/mL | 50 µg/mL (≈ 66.4 µM) | 0.78 µg/mL (≈ 1.04 µM) | 0.2 µg/mL (≈ 0.266 µM)
6 | CC[C@H]1OC(=O)[C@H](C)[C@@H](OC(=O)Cc2cccc(OC)c2)[C@H](C)[C@@H](OC2O[C@H](C)C[C@H](N(C)C)[C@H]2O)[C@@](C)(OC)C[C@@H](C)C(=O)[C@H](C)[C@@H](O)[C@]1(C)O (stereo partly drawn) | 0.39 µg/mL (≈ 0.529 µM) | 25 µg/mL (≈ 33.9 µM) | 1.56 µg/mL (≈ 2.11 µM) | > 100 µg/mL | > 100 µg/mL | 50 µg/mL (≈ 67.8 µM) | 3.13 µg/mL (≈ 4.24 µM) | 0.39 µg/mL (≈ 0.529 µM)
7 | CC[C@H]1OC(=O)[C@H](C)[C@@H](OC(=O)Cc2cccnc2)[C@H](C)[C@@H](OC2O[C@H](C)C[C@H](N(C)C)[C@H]2O)[C@@](C)(OC)C[C@@H](C)/C(=N\O)[C@H](C)[C@@H](O)[C@]1(C)O (stereo partly drawn) | 0.2 µg/mL (≈ 0.276 µM) | 12.5 µg/mL (≈ 17.3 µM) | 0.78 µg/mL (≈ 1.08 µM) | > 100 µg/mL | > 100 µg/mL | 12.5 µg/mL (≈ 17.3 µM) | 1.56 µg/mL (≈ 2.15 µM) | 0.39 µg/mL (≈ 0.539 µM)
8 | CC[C@H]1OC(=O)[C@H](C)[C@@H](OC2C[C@@](C)(OC)[C@@H](O)[C@H](C)O2)[C@H](C)[C@@H](OC2O[C@H](C)C[C@H](N(C)C)[C@H]2O)[C@@]2(C)C[C@@H](C)[C@H](OC(=O)O2)[C@H](C)[C@H]2OC(=O)O[C@@]21C (stereo partly drawn) | 0.1 µg/mL (≈ 0.127 µM) | 1.56 µg/mL (≈ 1.98 µM) | 0.1 µg/mL (≈ 0.127 µM) | > 100 µg/mL | > 100 µg/mL | 1.56 µg/mL (≈ 1.98 µM) | > 100 µg/mL | 0.39 µg/mL (≈ 0.495 µM)
9 | CC[C@H]1OC(=O)[C@H](C)[C@@H](OC(=O)Cc2cccnc2)[C@H](C)[C@@H](OC2O[C@H](C)C[C@H](N(C)C)[C@H]2O)[C@@](C)(O)C[C@@H](C)[C@H](O)[C@H](C)[C@H]2OC(=O)O[C@@]21C (stereo partly drawn) | 0.1 µg/mL (≈ 0.138 µM) | 6.25 µg/mL (≈ 8.65 µM) | 0.78 µg/mL (≈ 1.08 µM) | > 100 µg/mL | > 100 µg/mL | 3.13 µg/mL (≈ 4.33 µM) | 0.78 µg/mL (≈ 1.08 µM) | 0.2 µg/mL (≈ 0.277 µM)
10 | CC[C@H]1OC(=O)[C@H](C)[C@@H](OC(=O)CCc2cccc(OC)c2)[C@H](C)[C@@H](OC2O[C@H](C)C[C@H](N(C)C)[C@H]2O)[C@@](C)(OC)C[C@@H](C)C(=O)[C@H](C)[C@@H](O)[C@]1(C)O (stereo partly drawn) | 0.78 µg/mL (≈ 1.04 µM) | 100 µg/mL (≈ 133 µM) | 3.13 µg/mL (≈ 4.16 µM) | > 100 µg/mL | > 100 µg/mL | 100 µg/mL (≈ 133 µM) | 3.13 µg/mL (≈ 4.16 µM) | 0.78 µg/mL (≈ 1.04 µM)
11 | CC[C@H]1OC(=O)[C@H](C)[C@@H](OC(=O)Cc2cccnc2)[C@H](C)[C@@H](OC2O[C@H](C)C[C@H](N(C)C)[C@H]2O)[C@@](C)(O)C[C@@H](C)[C@@H]2OC(=O)O[C@H]([C@H]2C)[C@]1(C)O (stereo partly drawn) | 0.1 µg/mL (≈ 0.138 µM) | 6.25 µg/mL (≈ 8.65 µM) | 0.78 µg/mL (≈ 1.08 µM) | > 100 µg/mL | > 100 µg/mL | 12.5 µg/mL (≈ 17.3 µM) | 1.56 µg/mL (≈ 2.16 µM) | 0.39 µg/mL (≈ 0.54 µM)
